Experimental data from ChEMBL document CHEMBL3808283, “Biological Characterization and in Vivo Assessment of the Activity of a New Synthetic Macrocyclic Antifungal Compound” (J Med Chem, 2016).
≈ marks a conversion by molar mass, not a printed value. Calls of active or inactive are those of the source. The calls are words filed in the database; no cut-off is given here.

How the values were obtained:
Candida albicans [1] = test: Upregulation of orf19.3378 gene expression in Candida albicans SC5314 at 3 uM after 45 mins by microarray method relative to control; type: functional
Outline: (§1)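 Log-phase cultures in liquid YEPD were exposed to 3 µM compound (final) for 15 or 45 min, with untreated controls sampled at the same times, in three biological replicates. Total RNA was extracted by glass-bead/phenol-chloroform disruption and integrity-checked. One-color Cy3-labelled cRNA (600 ng) was hybridized for 17 h at 65 °C to 8 × 15K arrays, and fold change was taken versus control.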

Candida parapsilosis [2] = test: Antifungal activity against Candida parapsilosis ATCC 34136 measured at 24 hrs by broth dilution assay; type: functional; settings: Lodderomyces parapsilosis, ATCC 34136, 24 h
Outline: (§2)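 EUCAST broth microdilution, including the update for non-fermenting yeasts (Cryptococcus, Geotrichum), on clinical and reference yeast isolates. Incubated at 37 °C and read at 24, 48 and 72 h. MIC taken as the lowest concentration with no visible growth. For Cryptococcus and Geotrichum, MICs were read only once growth was visible in the control row.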

Candida albicans [3] = test: Antifungal activity against Candida albicans isolate DSY448 harboring CDR1 deletion mutant at 10 uM by serial dilution assay; type: functional, organism-based
Outline: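 Spot dilution assay: C. albicans cells 10-fold serially diluted from 2 × 10^7 cells/mL, with 5 µL of each dilution spotted onto YEPD agar plates containing the drug.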

Candida parapsilosis [4] = test: Antifungal activity against Candida parapsilosis 81E measured at 48 hrs by broth dilution assay; type: functional; settings: Lodderomyces parapsilosis; outline: as §2
Candida albicans [5] = test: Antifungal activity against Candida albicans 53T measured at 72 hrs by broth dilution assay; type: functional; outline: as §2
Candida albicans [6] = test: Upregulation of LCB4 gene expression in Candida albicans SC5314 at 3 uM after 45 mins by microarray method relative to control; type: functional
Outline: (§3)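 Log-phase C. albicans SC5314 in liquid YEPD exposed to 3 µM final for 15 or 45 min; untreated controls taken at the same time points. Three biological replicates. RNA extracted by glass-bead/phenol-chloroform method and integrity checked. One-color Cy3-labeled cRNA (600 ng) hybridized 17 h at 65 °C to 8 × 15K arrays. Expression expressed as fold change versus control.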

Candida albicans [7] = test: Upregulation of CDR2 gene expression in Candida albicans SC5314 at 3 uM after 45 mins by microarray method relative to control; type: functional; outline: as §3
Pichia kudriavzevii [8] = test: Fungicidal activity against Candida krusei ATCC 14243 assessed as reduction in CFU at 80 uM measured at 24 hrs by time kill assay relative to control; type: functional; settings: ATCC 14243, 24 h
Outline: (§4)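 EUCAST broth microdilution at 37 °C. From wells at MIC, 2×, 4× and 8× MIC, 10 µL aliquots were taken, serially 10-fold diluted in saline and plated on Sabouraud dextrose agar. Plates were incubated at 37 °C for 24/48 h, and 48 h for Cryptococcus and Geotrichum. Done in duplicate, detection limit 10 CFU/mL. A drop of at least 3 Log10 CFU/mL from the initial inoculum in 24 h counts as fungicidal; a smaller drop counts as fungistatic.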

Candida albicans [9] = test: Antifungal activity against Candida albicans 15T measured at 48 hrs by broth dilution assay; type: functional; outline: as §2
Candida albicans [10] = test: Upregulation of orf19.2726 gene expression in Candida albicans SC5314 at 3 uM after 45 mins by microarray method relative to control; type: functional; outline: as §1
Candida albicans [11] = test: Antifungal activity against Candida albicans 4T up to 96 hrs by broth dilution assay; type: functional, organism-based
Candida albicans [12] = test: Antifungal activity against Candida albicans ATCC 60193 measured at 72 hrs by broth dilution assay; type: functional; settings: ATCC 60193, 72 h; outline: as §2
Candida albicans [13] = test: Upregulation of orf19.3089 gene expression in Candida albicans SC5314 at 3 uM after 45 mins by microarray method relative to control; type: functional; outline: as §1
Pichia kudriavzevii [14] = test: Antifungal activity against Candida krusei ATCC 14243 measured at 72 hrs by broth dilution assay; type: functional; settings: ATCC 14243, 72 h; outline: as §2
Cryptococcus neoformans [15] = test: Antifungal activity against Cryptococcus neoformans measured at 48 hrs by broth dilution assay; type: functional, organism-based; outline: as §2
Candida tropicalis = test: Fungicidal activity against Candida tropicalis 86E assessed as reduction in CFU at 20 uM measured at 24 hrs by time kill assay relative to control; type: functional; outline: as §4
Cryptococcus neoformans [16] = test: Antifungal activity against Cryptococcus neoformans measured at 24 hrs by broth dilution assay; type: functional, organism-based; outline: as §2
Candida albicans [17] = test: Upregulation of LCB4 gene expression in Candida albicans SC5314 at 3 uM after 15 mins by microarray method relative to control; type: functional; outline: as §3
Candida parapsilosis [18] = test: Fungistatic activity against Candida parapsilosis 81E at 20 uM after 24 to 48 hrs by time kill assay; type: functional, organism-based; outline: as §4
Candida albicans [19] = test: Upregulation of TAC1 gene expression in Candida albicans SC5314 at 3 uM after 45 mins by microarray method relative to control; type: functional; outline: as §3
Nakaseomyces glabratus = test: Antifungal activity against Candida glabrata 70 measured at 24 hrs by broth dilution assay; type: functional; settings: Nakaseomyces glabratus, 70, 24 h; outline: as §2
Candida parapsilosis [20] = test: Antifungal activity against Candida parapsilosis ATCC 34136 measured at 72 hrs by broth dilution assay; type: functional; settings: Lodderomyces parapsilosis, ATCC 34136, 72 h; outline: as §2
Candida parapsilosis [21] = test: Antifungal activity against Candida parapsilosis 64E measured at 48 hrs by broth dilution assay; type: functional; settings: Lodderomyces parapsilosis; outline: as §2
Candida albicans [22] = test: Upregulation of IFU5 gene expression in Candida albicans SC5314 at 3 uM after 45 mins by microarray method relative to control; type: functional; outline: as §3
Candida albicans [23] = test: Upregulation of orf19.7336 gene expression in Candida albicans SC5314 at 3 uM after 45 mins by microarray method relative to control; type: functional; outline: as §1
Candida albicans [24] = test: Upregulation of ARE2 gene expression in Candida albicans SC5314 at 3 uM after 45 mins by microarray method relative to control; type: functional; outline: as §3
Pichia kudriavzevii [25] = test: Antifungal activity against Candida krusei ATCC 14243 measured at 24 hrs by broth dilution assay; type: functional; settings: ATCC 14243, 24 h; outline: as §2
Candida albicans [26] = test: Antifungal activity against fluconazole-susceptible Candida albicans ATCC 90028 in immunocompetent Balb/c mouse candidiasis model assessed as reduction in CFU count in spleen at 20 to 40 mg/kg/day, ip regime measured on day 7 post infection; type: functional, organism-based
Outline: (§5)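 Immunocompetent BALB/c mice, 10 per strain group, injected in the lateral tail vein with 7 × 10^4 CFU of C. albicans in 200 µL sterile saline. Compound given ip daily, 100 µL of 0.1 mg/mL in DMSO/PEG 400 2:1; fluconazole control ip at 8 mg/kg/day. On day 7, spleen and kidneys were excised, weighed and homogenized in saline, then plated on YPD agar for 2 days at 30 °C. Read-out CFU/g; Wilcoxon rank-sum test, P<0.05.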

Candida parapsilosis [27] = test: Ratio of MIC at 24 hrs to MIC at 48 hrs for Candida parapsilosis 64E; type: functional
Outline: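 MICs by EUCAST broth microdilution, with the update for non-fermenting yeasts, incubated at 37 °C. Read at 24, 48 and 72 h as the lowest concentration preventing visible growth.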

Candida albicans [28] = test: Antifungal activity against Candida albicans ATCC 60193 measured at 24 hrs by broth dilution assay; type: functional; settings: ATCC 60193, 24 h; outline: as §2
Candida albicans [29] = test: Antifungal activity against fluconazole-susceptible Candida albicans ATCC 90028 in immunocompetent Balb/c mouse candidiasis model assessed as reduction in CFU count in kidney at 20 to 40 mg/kg/day, ip regime measured on day 7 post infection; type: functional, organism-based; outline: as §5

C/C=C/CNC(=N)NCCCCCCCCN1CCCCCCCCNC(=N)NC1=O
fold change (FC) (Candida albicans [1]): 3.52
MIC (Candida parapsilosis [2]): 10 µM (≈ 4.36 µg/mL)
Activity (Candida albicans [3]): inactive
MIC (Candida parapsilosis [4]): 40 µM (≈ 17.4 µg/mL)
MIC (Candida albicans [5]): 5 µM (≈ 2.18 µg/mL)
fold change (FC) (Candida albicans [6]): 3.69
fold change (FC) (Candida albicans [7]): 134.38
inhibition at 80 µM (Pichia kudriavzevii [8]): 99.9%
MIC (Candida albicans [9]): 5 µM (≈ 2.18 µg/mL)
fold change (FC) (Candida albicans [10]): 6.56
Activity (Candida albicans [11]): Active
MIC (Candida albicans [12]): 5 µM (≈ 2.18 µg/mL)
fold change (FC) (Candida albicans [13]): 2.63
MIC (Pichia kudriavzevii [14]): 80 µM (≈ 34.9 µg/mL)
Activity (Cryptococcus neoformans [15]): Active
inhibition at 20 µM (Candida tropicalis): 99.9%
Activity (Cryptococcus neoformans [16]): Active
fold change (FC) (Candida albicans [17]): 2.04
Activity (Candida parapsilosis [18]): Active
fold change (FC) (Candida albicans [19]): 3.38
MIC (Nakaseomyces glabratus): > 80 µM
MIC (Candida parapsilosis [20]): 80 µM (≈ 34.9 µg/mL)
MIC (Candida parapsilosis [21]): 40 µM (≈ 17.4 µg/mL)
fold change (FC) (Candida albicans [22]): 2.58
fold change (FC) (Candida albicans [23]): 3.49
fold change (FC) (Candida albicans [24]): 2.88
MIC (Pichia kudriavzevii [25]): 10 µM (≈ 4.36 µg/mL)
Activity (Candida albicans [26]): Active
Ratio (Candida parapsilosis [27]): 2
MIC (Candida albicans [28]): 5 µM (≈ 2.18 µg/mL)
Activity (Candida albicans [29]): Active
